Test results as given in ChEMBL document CHEMBL3865795, “Design, synthesis and biological evaluation of N-((1-benzyl-1H-1,2,3-triazol-4-yl)methyl)-1,3-diphenyl-1H-pyrazole-4-carboxamides as CDK1/Cdc2 inhibitors” (2016).
Activity calls are given as the source filed them. No cut-off for these calls is given here.

Legend:
[1] = Antiproliferative activity against human MIAPaCa2 cells after 48 hrs by SRB assay; format: functional; settings: MIA PaCa-2, 48 h
Procedure, shortened: (§1)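 SRB assay in ATCC-sourced cells grown in DMEM with 10% FBS and penicillin/streptomycin at 37 °C, 5% CO2. Cells were plated at densities set by doubling time and incubated 24 h before dosing. Compounds (DMSO 10 mM stock diluted in medium) were tested at 0.01, 0.1, 1, 10 and 100 µM with 48 h continuous exposure. Cells were fixed in cold 10% TCA and stained with 0.057% SRB; OD was read at 510 nm. GI50 was derived from time-zero, control and test absorbances and reported as the mean of three independent experiments.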

[2] = Antiproliferative activity against human MCF7 cells after 48 hrs by SRB assay; format: functional; settings: MCF7, 48 h; procedure, shortened: as §1
[3] = Antiproliferative activity against human HeLa cells after 48 hrs by SRB assay; format: functional; procedure, shortened: as §1
MCF7 [4] = assay: Induction of apoptosis in human MCF7 cells assessed as necrotic cells at 100 nM after 48 hrs by Annexin V FITC/propidium iodide-based FACS analysis (reference value: 0.4 %); format: functional
MCF7 [5] = assay: Induction of apoptosis in human MCF7 cells assessed as necrotic cells at 50 nM after 48 hrs by Annexin V FITC/propidium iodide-based FACS analysis (reference value: 0.4 %); format: functional
MCF7 [6] = assay: Induction of apoptosis in human MCF7 cells assessed as chromatin condensation at 50 to 100 nM after 48 hrs by Hoechst 33242-staining based fluorescence microscopic analysis; format: functional, cell-based
Procedure, shortened: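 MCF-7 cells were seeded at 1×10^5 cells/mL, exposed to compound at 50 or 100 nM, with DMSO vehicle as control. They were fixed in 4% paraformaldehyde for 10 min at 4 °C and stained with Hoechst 33242 (2 µg/mL) for 10 min at room temperature. Nuclear morphology was imaged by fluorescence microscopy in random fields.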

MCF7 [7] = assay: Induction of apoptosis in human MCF7 cells assessed as late apoptotic cells at 50 nM after 48 hrs by Annexin V FITC/propidium iodide-based FACS analysis (reference value: 4.2 %); format: functional
MCF7 [8] = assay: Induction of apoptosis in human MCF7 cells assessed as viable cells at 100 nM after 48 hrs by Annexin V FITC/propidium iodide-based FACS analysis (reference value: 93.1 %); format: functional; settings: MCF7, 48 h, read-out: Activity
MCF7 [9] = assay: Induction of apoptosis in human MCF7 cells assessed as late apoptotic cells at 100 nM after 48 hrs by Annexin V FITC/propidium iodide-based FACS analysis (reference value: 4.2 %); format: functional
MCF7 [10] = assay: Induction of apoptosis in human MCF7 cells assessed as early apoptotic cells at 50 nM after 48 hrs by Annexin V FITC/propidium iodide-based FACS analysis (reference value: 2.4 %); format: functional
MCF7 [11] = assay: Induction of apoptosis in human MCF7 cells after 48 hrs by Annexin V FITC/propidium iodide-based FACS analysis; format: functional, cell-based
MCF7 [12] = assay: Induction of apoptosis in human MCF7 cells assessed as intracellular ROS generation at 100 nM after 48 hrs by carboxy-DCFDA staining based fluorescence microscopic analysis; format: functional, cell-based
Procedure, shortened: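 MCF-7 cells were plated at 1×10^5 cells/mL, adhered overnight and treated at 50 or 100 nM. Methods and legend state 24 h treatment; the results text states 48 h. Cells were PBS-washed, fixed in 4% paraformaldehyde and exposed to carboxy-DCFDA for 30 min in the dark at room temperature. DCF fluorescence was assessed by fluorescence microscopy.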

[13] = Downregulation of CDK1 in human MCF7 cells at 50 to 100 nM after 48 hrs by Western blot analysis; format: functional, cell-based
Procedure, shortened: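 MCF-7 cells were treated 48 h at 50 or 100 nM and lysed in RIPA buffer. Lysate (50 µg per lane) was resolved on 10% SDS-PAGE and transferred to PVDF. Membranes were BSA-blocked, probed with primary antibody for 24 h and detected by chemiluminescence, with β-actin as loading control.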

[14] = Cell cycle arrest in human MCF7 cells assessed as reduction in DNA content at G0/G1 phase at 50 to 100 nM after 48 hrs by propidium iodide-staining based FACS analysis; format: functional
Procedure, shortened: (§2)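 MCF-7 cells were incubated 48 h with compound at 50 or 100 nM; nocodazole 100 nM was the reference. Untreated and treated cells were harvested, washed in PBS, fixed in ice-cold 70% ethanol, stained with propidium iodide and analysed by flow cytometry for cell-cycle phase distribution.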

[15] = Cell cycle arrest in human MCF7 cells assessed as accumulation at G2/M phase after 48 hrs by propidium iodide-staining based FACS analysis; format: functional; procedure, shortened: as §2
MCF7 [16] = assay: Induction of apoptosis in human MCF7 cells assessed as early apoptotic cells at 100 nM after 48 hrs by Annexin V FITC/propidium iodide-based FACS analysis (reference value: 2.4 %); format: functional
MCF7 [17] = assay: Induction of apoptosis in human MCF7 cells assessed as reduction in mitochondrial membrane potential at 50 to 100 nM after 48 hrs by rhodamine 123-staining based fluorescence microscopic analysis; format: functional, cell-based
Procedure, shortened: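 MCF-7 cells were plated at 1×10^5 cells/mL and allowed to adhere overnight, then treated at 50 or 100 nM. After PBS washes they were loaded with rhodamine 123 (5 µg/ml) for 30 min in the dark at 37 °C. Loss of green fluorescence was assessed by fluorescence microscopy.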

MCF7 [18] = assay: Induction of apoptosis in human MCF7 cells assessed as viable cells at 50 nM after 48 hrs by Annexin V FITC/propidium iodide-based FACS analysis (reference value: 93.1 %); format: functional; settings: MCF7, 48 h, read-out: Activity

Structure (SMILES)	GI50 [1]	GI50 [2]	GI50 [3]	further results
COc1ccc(Cn2cc(CNC(=O)c3cn(-c4ccccc4)nc3-c3ccccc3)nn2)cc1	10.2 µM	> 100000 nM	6900 nM	
COc1ccc(-c2nn(-c3ccccc3)cc2C(=O)NCc2cn(Cc3ccc(OC)c(OC)c3)nn2)cc1	16.3 µM	> 100000 nM	800 nM	
COc1ccc(-c2nn(-c3ccccc3)cc2C(=O)NCc2cn(Cc3cc(OC)cc(OC)c3)nn2)cc1	5.8 µM	700 nM	12400 nM	
COc1cc(Cn2cc(CNC(=O)c3cn(-c4ccccc4)nc3-c3ccccc3)nn2)cc(OC)c1OC	1 µM	> 100000 nM	> 100000 nM	
O=C(NCc1cn(Cc2ccc(Cl)cc2)nn1)c1cn(-c2ccccc2)nc1-c1ccc(F)cc1	0.28 µM	130 nM	210 nM	Activity (MCF7 [4]): 2%; Activity (MCF7 [5]): 0.7%; Activity (MCF7 [6]): Active; Activity (MCF7 [7]): 10.3%; viability at 0.1 µM (MCF7 [8]): 69.3%; Activity (MCF7 [9]): 20.5%; Activity (MCF7 [10]): 5.2%; Activity (MCF7 [11]): Dose-dependent effect; Activity (MCF7 [12]): Active; Activity [13]: Active; Activity [14]: Active; Activity [15]: Dose-dependent effect; Activity (MCF7 [16]): 8.2%; Activity (MCF7 [17]): Active; viability at 0.05 µM (MCF7 [18]): 83.8%
COc1ccc(Cn2cc(CNC(=O)c3cn(-c4ccccc4)nc3-c3ccc(Cl)cc3)nn2)cc1	0.29 µM	8000 nM	1400 nM	
COc1ccc(Cn2cc(CNC(=O)c3cn(-c4ccccc4)nc3-c3ccc(OC)cc3)nn2)cc1	2.5 µM	22900 nM	450 nM	
COc1cc(Cn2cc(CNC(=O)c3cn(-c4ccccc4)nc3-c3ccc(F)cc3)nn2)cc(OC)c1OC	5.2 µM	4300 nM	2100 nM	
COc1ccc(Cn2cc(CNC(=O)c3cn(-c4ccccc4)nc3-c3ccc(Cl)cc3)nn2)cc1OC	9.4 µM	> 100000 nM	200 nM	
O=C(NCc1cn(Cc2ccc(Cl)cc2)nn1)c1cn(-c2ccccc2)nc1-c1ccc(Cl)cc1	0.41 µM	28800 nM	470 nM	
COc1cc(Cn2cc(CNC(=O)c3cn(-c4ccccc4)nc3-c3ccccc3)nn2)cc(OC)c1	0.19 µM	2400 nM	12200 nM	
COc1ccc(Cn2cc(CNC(=O)c3cn(-c4ccccc4)nc3-c3ccccc3)nn2)cc1OC	8.2 µM	12600 nM	10800 nM	
COc1ccc(Cn2cc(CNC(=O)c3cn(-c4ccccc4)nc3-c3ccc(F)cc3)nn2)cc1OC	> 100 µM	> 100000 nM	200 nM	
COC(=O)Nc1nc2cc(C(=O)c3cccs3)ccc2[nH]1 [NOCODAZOLE]	0.95 µM	940 nM	810 nM	Activity (MCF7 [4]): 1.6%; viability at 0.1 µM (MCF7 [8]): 70.5%; Activity (MCF7 [9]): 20.3%; Activity (MCF7 [11]): Dose-dependent effect; Activity (MCF7 [16]): 7.6%
COc1ccc(-c2nn(-c3ccccc3)cc2C(=O)NCc2cn(Cc3ccc(Cl)cc3)nn2)cc1	26.3 µM	2900 nM	6400 nM	
O=C(NCc1cn(Cc2ccc(C(F)(F)F)cc2)nn1)c1cn(-c2ccccc2)nc1-c1ccc(F)cc1	0.76 µM	810 nM	250 nM	
O=C(NCc1cn(Cc2ccc(F)cc2)nn1)c1cn(-c2ccccc2)nc1-c1ccccc1	9.6 µM	7000 nM	1600 nM	
COc1cc(Cn2cc(CNC(=O)c3cn(-c4ccccc4)nc3-c3ccc(F)cc3)nn2)cc(OC)c1	0.19 µM	2500 nM	360 nM	
O=C(NCc1cn(Cc2ccc(C(F)(F)F)cc2)nn1)c1cn(-c2ccccc2)nc1-c1ccccc1	17.7 µM	840 nM	1600 nM	
O=C(NCc1cn(Cc2ccc(C(F)(F)F)cc2)nn1)c1cn(-c2ccccc2)nc1-c1ccc(Cl)cc1	1.1 µM	4900 nM	1900 nM	
COc1ccc(-c2nn(-c3ccccc3)cc2C(=O)NCc2cn(Cc3ccc(F)cc3)nn2)cc1	24.1 µM	460 nM	500 nM	
COc1ccc(-c2nn(-c3ccccc3)cc2C(=O)NCc2cn(Cc3ccc(C(F)(F)F)cc3)nn2)cc1	> 100 µM	> 100000 nM	6200 nM	
COc1ccc(-c2nn(-c3ccccc3)cc2C(=O)NCc2cn(Cc3cc(OC)c(OC)c(OC)c3)nn2)cc1	31.6 µM	7600 nM	1700 nM	
COc1cc(Cn2cc(CNC(=O)c3cn(-c4ccccc4)nc3-c3ccc(Cl)cc3)nn2)cc(OC)c1OC	3.5 µM	2500 nM	100 nM	
COc1ccc(Cn2cc(CNC(=O)c3cn(-c4ccccc4)nc3-c3ccc(F)cc3)nn2)cc1	3.7 µM	650 nM	870 nM	
O=C(NCc1cn(Cc2ccc(F)cc2)nn1)c1cn(-c2ccccc2)nc1-c1ccc(Cl)cc1	1.99 µM	570 nM	2800 nM	
O=C(NCc1cn(Cc2ccc(Cl)cc2)nn1)c1cn(-c2ccccc2)nc1-c1ccccc1	8.7 µM	> 100000 nM	600 nM	
COc1cc(Cn2cc(CNC(=O)c3cn(-c4ccccc4)nc3-c3ccc(Cl)cc3)nn2)cc(OC)c1	0.34 µM	150 nM	730 nM	Activity (MCF7 [4]): 2.2%; Activity (MCF7 [5]): 0.9%; Activity (MCF7 [6]): Active; Activity (MCF7 [7]): 10.2%; viability at 0.1 µM (MCF7 [8]): 61.4%; Activity (MCF7 [9]): 28.6%; Activity (MCF7 [10]): 5.6%; Activity (MCF7 [11]): Dose-dependent effect; Activity (MCF7 [12]): Active; Activity [13]: Active; Activity [14]: Active; Activity [15]: Dose-dependent effect; Activity (MCF7 [16]): 7.8%; Activity (MCF7 [17]): Active; viability at 0.05 µM (MCF7 [18]): 83.2%
O=C(NCc1cn(Cc2ccc(F)cc2)nn1)c1cn(-c2ccccc2)nc1-c1ccc(F)cc1	14.3 µM	55300 nM	1200 nM	
